In brackets after ≈: the same amount, converted by molar mass.
Experiments:
[1] = target: T1, Cytochrome P450 2C9 (Homo sapiens, UniProt P11712); test: Inhibition of CYP2C9 (unknown origin) preincubated prior to substrate addition; assay type: ADME
[2] = target: T2, Cytochrome P450 2D6 (Homo sapiens, UniProt P10635); test: Inhibition of CYP2D6 (unknown origin) preincubated prior to substrate addition; assay type: ADME
Target sequence in this assay (P10635 whole entry): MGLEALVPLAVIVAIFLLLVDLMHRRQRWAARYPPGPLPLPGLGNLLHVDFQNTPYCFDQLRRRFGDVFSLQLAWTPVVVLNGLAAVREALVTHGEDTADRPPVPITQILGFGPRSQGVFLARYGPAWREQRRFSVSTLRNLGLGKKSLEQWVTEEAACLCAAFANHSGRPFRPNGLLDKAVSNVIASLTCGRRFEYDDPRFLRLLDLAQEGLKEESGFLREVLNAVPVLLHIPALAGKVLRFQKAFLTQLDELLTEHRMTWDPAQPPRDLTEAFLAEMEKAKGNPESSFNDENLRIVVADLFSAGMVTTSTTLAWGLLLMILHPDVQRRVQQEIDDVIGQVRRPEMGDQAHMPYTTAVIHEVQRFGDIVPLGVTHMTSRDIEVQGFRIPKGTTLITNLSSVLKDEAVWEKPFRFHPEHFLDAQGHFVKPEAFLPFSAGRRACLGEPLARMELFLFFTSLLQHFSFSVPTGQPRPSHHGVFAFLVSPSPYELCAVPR

[3] = target: T2, Cytochrome P450 2D6; test: Inhibition of CYP2D6 (unknown origin) coincubated with substrate
Target sequence in this assay (P10635 whole entry, looked up): as the sequence (P10635 whole entry) above

[4] = tested on: Mus musculus; test: Antidyslipidemic activity in C57BL/6J mouse postprandial triglyceridemia model assessed as reduction in plasma triglyceride level at 10 mg/kg, po treated 15 mins prior to corn oil-challenge measured after 2 hrs by colorimetric method relative to control; assay type: functional; parameters: scale not given: the % may be the effect or the level left
How it was run: (§1)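 Male C57BL/6J mice fasted overnight; oral dose in 20% hydroxypropyl-b-cyclodextrin vehicle (vehicle alone for controls) 15 min before 0.25 mL corn oil challenge at time 0. Terminal blood taken by heart puncture under anesthesia at 2 h; plasma triglycerides measured colorimetrically by enzymatic TG reagent with absorbance read on a microplate reader, compared with vehicle-treated controls.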

[5] = target: hERG (Homo sapiens, UniProt Q12809); test: Inhibition of human ERG at 10 uM relative to control
Sequence of hERG (Q12809 whole entry): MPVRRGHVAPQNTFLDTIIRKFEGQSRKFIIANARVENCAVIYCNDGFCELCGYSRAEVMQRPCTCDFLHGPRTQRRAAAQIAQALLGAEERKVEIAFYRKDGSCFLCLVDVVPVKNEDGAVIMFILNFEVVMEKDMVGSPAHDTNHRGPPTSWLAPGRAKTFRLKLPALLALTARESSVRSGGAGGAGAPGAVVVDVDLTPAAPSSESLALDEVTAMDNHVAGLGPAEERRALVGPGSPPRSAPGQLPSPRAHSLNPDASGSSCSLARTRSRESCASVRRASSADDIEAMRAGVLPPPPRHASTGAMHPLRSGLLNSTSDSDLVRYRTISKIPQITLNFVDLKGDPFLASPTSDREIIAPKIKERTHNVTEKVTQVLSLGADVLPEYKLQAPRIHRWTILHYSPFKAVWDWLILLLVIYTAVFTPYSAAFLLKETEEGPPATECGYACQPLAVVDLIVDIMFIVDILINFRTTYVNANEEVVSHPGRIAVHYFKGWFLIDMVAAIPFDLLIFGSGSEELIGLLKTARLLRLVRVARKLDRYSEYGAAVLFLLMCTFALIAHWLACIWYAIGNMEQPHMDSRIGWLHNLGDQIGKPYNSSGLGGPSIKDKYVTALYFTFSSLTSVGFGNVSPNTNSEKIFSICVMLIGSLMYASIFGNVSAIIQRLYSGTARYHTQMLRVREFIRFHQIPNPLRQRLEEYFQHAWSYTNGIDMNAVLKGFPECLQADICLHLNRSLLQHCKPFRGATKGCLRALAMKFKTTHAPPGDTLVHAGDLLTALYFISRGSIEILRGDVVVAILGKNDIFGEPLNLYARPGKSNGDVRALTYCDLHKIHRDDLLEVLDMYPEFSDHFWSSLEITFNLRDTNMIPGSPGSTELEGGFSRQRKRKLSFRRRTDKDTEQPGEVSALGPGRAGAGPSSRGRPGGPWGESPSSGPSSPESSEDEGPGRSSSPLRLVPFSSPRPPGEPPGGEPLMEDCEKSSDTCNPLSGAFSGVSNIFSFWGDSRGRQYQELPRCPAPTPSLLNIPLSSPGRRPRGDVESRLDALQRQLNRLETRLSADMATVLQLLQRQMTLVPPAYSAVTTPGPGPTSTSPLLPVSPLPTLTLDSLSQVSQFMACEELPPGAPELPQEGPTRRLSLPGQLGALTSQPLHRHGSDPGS

[6] = target: T3, Cytochrome P450 3A4 (Homo sapiens, UniProt P08684); test: Inhibition of CYP3A4 (unknown origin) preincubated prior to substrate addition; assay type: ADME
T3 sequence (P08684 whole entry): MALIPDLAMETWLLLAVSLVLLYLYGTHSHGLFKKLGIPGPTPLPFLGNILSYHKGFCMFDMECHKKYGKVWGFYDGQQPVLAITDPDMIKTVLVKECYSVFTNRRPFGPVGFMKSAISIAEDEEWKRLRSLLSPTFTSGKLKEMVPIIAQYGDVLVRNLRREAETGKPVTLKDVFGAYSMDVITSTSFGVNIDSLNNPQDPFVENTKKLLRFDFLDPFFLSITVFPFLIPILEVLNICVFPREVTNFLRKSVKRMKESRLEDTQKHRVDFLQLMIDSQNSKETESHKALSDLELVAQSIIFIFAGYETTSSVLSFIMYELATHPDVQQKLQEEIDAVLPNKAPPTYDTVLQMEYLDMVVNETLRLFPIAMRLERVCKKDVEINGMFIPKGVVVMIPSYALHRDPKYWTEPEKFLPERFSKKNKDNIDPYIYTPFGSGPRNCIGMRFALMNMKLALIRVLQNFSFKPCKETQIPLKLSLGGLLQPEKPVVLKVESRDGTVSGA

[7] = Clearance in human hepatocytes measured per 10^6 cells; assay type: ADME, cell-based, Hepatocyte; conditions: read-out: CLH
[8] = target: T4, Diacylglycerol O-acyltransferase 1 (Mus musculus, UniProt Q9Z2A7); test: Inhibition of mouse DGAT-1
T4 sequence (Q9Z2A7 whole entry): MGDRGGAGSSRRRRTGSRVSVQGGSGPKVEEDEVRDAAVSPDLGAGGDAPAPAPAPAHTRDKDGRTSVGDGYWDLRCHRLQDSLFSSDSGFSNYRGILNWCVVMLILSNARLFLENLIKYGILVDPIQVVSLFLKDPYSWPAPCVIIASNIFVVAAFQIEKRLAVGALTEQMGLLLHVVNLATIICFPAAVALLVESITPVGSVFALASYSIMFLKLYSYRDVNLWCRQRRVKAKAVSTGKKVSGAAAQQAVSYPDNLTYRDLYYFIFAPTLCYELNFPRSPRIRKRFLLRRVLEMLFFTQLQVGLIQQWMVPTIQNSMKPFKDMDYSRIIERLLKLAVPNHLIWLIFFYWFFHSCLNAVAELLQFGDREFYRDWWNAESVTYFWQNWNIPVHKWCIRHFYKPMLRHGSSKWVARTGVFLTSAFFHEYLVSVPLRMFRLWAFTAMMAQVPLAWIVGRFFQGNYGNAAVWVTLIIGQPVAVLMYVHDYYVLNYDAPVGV

[9] = target: T3, Cytochrome P450 3A4; test: Inhibition of CYP3A4 (unknown origin) coincubated with substrate; assay type: ADME
[10] = target: T1, Cytochrome P450 2C9; test: Inhibition of CYP2C9 (unknown origin) coincubated with substrate; assay type: ADME
[11] = Solubility of the compound; assay type: physicochemical
[12] = Plasma protein binding (unknown origin); assay type: ADME, cell-free; conditions: read-out: PPB (converted)
[13] = AUC in po dosed rat; assay type: ADME, organism-based; conditions: plasma
[14] = tested on: Mus musculus; test: Antidyslipidemic activity in C57BL/6J mouse postprandial triglyceridemia model assessed as reduction in plasma triglyceride level at 3 mg/kg, po treated 15 mins prior to corn oil-challenge measured after 2 hrs by colorimetric method relative to control; assay type: functional; parameters: scale not given: the % may be the effect or the level left; how it was run: as §1

T1 sequence (P11712 whole entry): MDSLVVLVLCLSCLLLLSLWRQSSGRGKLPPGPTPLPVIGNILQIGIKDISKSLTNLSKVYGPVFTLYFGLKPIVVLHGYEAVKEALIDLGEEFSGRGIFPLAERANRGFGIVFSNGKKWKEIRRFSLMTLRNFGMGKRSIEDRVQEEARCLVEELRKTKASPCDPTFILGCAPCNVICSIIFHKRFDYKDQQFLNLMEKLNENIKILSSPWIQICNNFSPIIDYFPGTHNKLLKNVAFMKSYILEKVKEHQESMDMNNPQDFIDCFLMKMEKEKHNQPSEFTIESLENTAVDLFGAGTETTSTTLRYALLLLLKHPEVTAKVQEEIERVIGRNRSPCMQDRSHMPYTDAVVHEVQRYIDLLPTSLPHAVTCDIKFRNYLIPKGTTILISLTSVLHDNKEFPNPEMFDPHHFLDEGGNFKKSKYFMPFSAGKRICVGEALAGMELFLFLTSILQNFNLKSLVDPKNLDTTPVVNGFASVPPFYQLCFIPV

In the case of `CC(C)OC(=O)N1CCN(c2ccc(NC(=O)c3oc(N4CCCCC4)nc3C(F)(F)F)cn2)CC1`, the IC50 [1] is reported as > 20 µM, the IC50 [2] is reported as > 20 µM and the IC50 [3] is reported as > 20 µM. For the same compound, the Activity [4] was -12%, the inhibition at 10 µM [5] was 40% and the IC50 [6] was > 20 µM. For the same compound, the hepatocyte CLint [7] was 24.2 µL/min/1e6 cells, the IC50 [8] was 1.2 µM and the IC50 [9] was > 20 µM. The IC50 [10] was > 20 µM, the solubility [11] was 100 µM (≈ 51.1 µg/mL) and the fraction unbound [12] was 0.004. It also gave an AUC [13] of 69 µM·h.
Compound `O=C(Nc1ccc(N2CCN(C(=O)OC3CCCC3)CC2)nc1)c1oc(N2CCCCC2)nc1C(F)(F)F` has an Activity [4] of -27%.
Work on `O=C(Nc1ccc(N2CCN(C(=O)Oc3ccccc3Cl)CC2)nc1)c1oc(N2CCCCC2)nc1C(F)(F)F` yielded an IC50 [8] of 1.39 µM.
For `O=C(Nc1ccc(N2CCN(C(=O)Nc3ccccc3Cl)CC2)nc1)c1oc(N2CCCCC2)nc1C(F)(F)F`, the IC50 [1] was 9.7 µM, the IC50 [2] was > 20 µM and the IC50 [3] was > 20 µM. The Activity [4] was -63%, the IC50 [6] was 5 µM and the hepatocyte CLint [7] was 16.9 µL/min/1e6 cells. For the same compound, the IC50 [8] was 0.026 µM, the IC50 [9] was > 20 µM and the IC50 [10] was 6.4 µM. For the same compound, the solubility [11] was 10 µM (≈ 5.78 µg/mL), the fraction unbound [12] was 0.001 and the Activity [14] was -28%. For the same compound, the AUC [13] was 25 µM·h.
For `O=C(Nc1ccc(N2CCCN(C(=O)Nc3ccccc3Cl)CC2)nc1)c1oc(N2CCCCC2)nc1C(F)(F)F`, the IC50 [8] was 0.134 µM.
Work on `O=C(Nc1ccc(N2CCN(c3ncccc3Cl)CC2)nc1)c1oc(N2CCCCC2)nc1C(F)(F)F` yielded an IC50 [8] of 2.27 µM.
`COCCN(C)c1ccc(NC(=O)c2oc(-c3ccccc3)nc2C(F)(F)F)cn1` showed an IC50 [8] of 2.85 µM and an AUC [13] of 12.7 µM·h.
